Screening results (PubChem)
CHOP UPR activ: activators of apoptotic arm of unfolded protein response (CHOP); CHO-CHOP luciferase reporter, UPR activation, luminescence; percent of tunicamycin response over DMSO baseline; activation, % at 10 µM; hit rate 0.34% among 330,000; AID 449763;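 active = at 10 µM dose, activation of 40% or more, normalized to positive control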;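 note: 100% = tunicamycin at 10 µg/mL and 0% = DMSO alone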
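Assay system: CHO cells with stable CHOP pathway luciferase reporter; Buffer or medium: F12 plus 10% serum; Times: 16-18 h cell attachment, then 6 h compound exposure, 37 °C; Signal: luciferase luminescence; Read-out basis: percent activation relative to tunicamycin control; Control set: tunicamycin high control, DMSO low control.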
Mdm2 MdmX PPI: inhibitors of human Mdm2/MdmX interaction; O15151+Q00987; SaOS-2 split-luciferase Mdm2/MdmX complementation, luminescence; inhibition, % at 8 µM; hit rate 3% among 330,000;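 active = inhibition of at least 50% at 8 µM in the primary screen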
Exocytosis inh: lytic granule exocytosis inhibition; inhibition, % at 10 µM; TALL-104 LAMP-1 surface exposure, flow cytometry; cells stimulated with thapsigargin and PMA; hit rate 0.66% among 360,000;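 active = inhibition above about 55%, limit read from the data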
UPR XBP1 act: activators of adaptive arm of unfolded protein response (XBP1); activation, % at 20 µM; hit rate 0.33% among 330,000; CHO-XBP1 luciferase reporter, IRE1-XBP1 UPR activation, luminescence; percent of tunicamycin response, DMSO as zero; AID 463104;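 active = versus positive control, 20 µM dose yields 30% or more activation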;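 note: 100% = tunicamycin at 10 µg/mL and 0% = DMSO only wells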
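Material – CHO cell line with stable XBP1 luciferase reporter · Buffer or medium – F12 plus 10% FBS · Compound – single point, 20 µM final compound, 1% DMSO · Schedule – 16-18 h cell attachment at 37 °C, then 6 h compound exposure · Signal – Steady-Glo luminescence read · Benchmarks – high control tunicamycin 10 µg/mL final, low control DMSO vehicle only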
ABHD5 PLIN5 PPI: ABHD5-PLIN5 protein interaction inhibition; AID 602281; Split G. princeps luciferase complementation, luminescence, 4 h; hit rate 0.78% among 360,000; Q00G26+Q8WTS1; inhibition, % at 4 µM;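 active = inhibition above the mean inhibition across every tested compound plus 3 SD, cut at about 22% in these data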;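 note: 0% = DMSO only wells and the 100% control is not disclosed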
Target sequence (Q00G26 whole entry, looked up): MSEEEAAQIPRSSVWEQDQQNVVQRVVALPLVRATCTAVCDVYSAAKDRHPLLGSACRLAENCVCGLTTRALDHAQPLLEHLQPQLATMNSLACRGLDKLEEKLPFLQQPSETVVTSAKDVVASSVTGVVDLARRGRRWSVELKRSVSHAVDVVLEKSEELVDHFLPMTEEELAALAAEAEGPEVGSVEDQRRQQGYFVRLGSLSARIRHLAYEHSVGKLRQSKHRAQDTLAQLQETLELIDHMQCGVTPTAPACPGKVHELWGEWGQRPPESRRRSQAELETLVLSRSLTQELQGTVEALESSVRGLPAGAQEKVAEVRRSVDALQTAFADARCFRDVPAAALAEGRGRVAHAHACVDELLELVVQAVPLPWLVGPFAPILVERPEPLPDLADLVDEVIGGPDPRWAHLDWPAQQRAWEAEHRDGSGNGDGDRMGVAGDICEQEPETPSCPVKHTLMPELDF
Target sequence (Q8WTS1 whole entry, looked up): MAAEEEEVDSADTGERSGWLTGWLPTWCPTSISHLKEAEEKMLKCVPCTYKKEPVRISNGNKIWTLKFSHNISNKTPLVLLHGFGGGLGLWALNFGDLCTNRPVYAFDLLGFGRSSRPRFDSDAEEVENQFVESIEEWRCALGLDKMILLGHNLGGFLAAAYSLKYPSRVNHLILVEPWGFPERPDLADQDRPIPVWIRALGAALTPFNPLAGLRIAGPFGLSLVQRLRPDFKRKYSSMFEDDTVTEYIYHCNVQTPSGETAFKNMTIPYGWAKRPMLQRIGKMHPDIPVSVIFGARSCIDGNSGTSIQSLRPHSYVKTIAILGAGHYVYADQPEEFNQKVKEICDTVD
Mdm2 MdmX conf: human Mdm2/MdmX binding inhibition, confirmed. shares compounds with Mdm2 MdmX PPI. luminescent assay. inhibition, % at 8 µM. hit rate 55% among 10,000. AID 489028; in the data active = inhibition above about 40%
Full FLuc ctr: counter-screen for Mdm2/MdmX inhibitors: full-length luciferase. shares compounds with Mdm2 MdmX PPI. SaOS-2 full-length luciferase counterscreen, luminescence. inhibition, % at 8 µM. hit rate 77% among 6,200. AID 504607;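 active = mean inhibition at 8 µM reaching about 37%, which flags the compound as non-specific, limit read from the data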;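 note: p53-null SaOS-2 cells with luciferase driven by a doxycycline-inducible promoter; compound on cells about two nights before reading with doxycycline added after day one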
Starred values were filed as active, the others as inactive. Most compounds without a hit are left out; they make up all but 4% or so of the library.

For COC(=O)[C@@]1(Cc2ccccc2)[C@H]2C(=O)N(Cc3ccccc3)C(=O)[C@H]2[C@H]2CN=C(SCc3ccccc3)N21 the results were CHOP UPR activ 6, Mdm2 MdmX PPI 89*, Exocytosis inh -2, UPR XBP1 act 0, ABHD5 PLIN5 PPI 7, Mdm2 MdmX conf 86* and Full FLuc ctr 35.
For CCN(CC)CCCNC(=O)c1cc(-c2ccccc2)c(N2CCCCC2)s1 the results were CHOP UPR activ 0, Mdm2 MdmX PPI 76*, Exocytosis inh 32, UPR XBP1 act 10, ABHD5 PLIN5 PPI -5, Mdm2 MdmX conf 54* and Full FLuc ctr 66*.
COc1cc2oc(=O)cc(-c3ccc(-c4ccc(N(C)C)cc4)cc3)c2c(OC)c1OC was read as CHOP UPR activ -2, Mdm2 MdmX PPI 35, Exocytosis inh -1, UPR XBP1 act -5 and ABHD5 PLIN5 PPI -6.
Screening Cc1[nH]c2ccc(-c3n[nH]c(=S)n3-c3ccc(Br)cc3)cc2c1C returned CHOP UPR activ -2, Mdm2 MdmX PPI -10, Exocytosis inh 8, UPR XBP1 act -2 and ABHD5 PLIN5 PPI -1.
Screening COc1cnc(-c2ccccn2)nc1N(C)c1ccccc1 returned CHOP UPR activ 16, Mdm2 MdmX PPI 80*, Exocytosis inh 4, UPR XBP1 act 11, ABHD5 PLIN5 PPI 8, Mdm2 MdmX conf 77* and Full FLuc ctr 56*.
`Cc1nc2ccccc2nc(C)c1=NOCc1ccc(C#N)cc1` gave CHOP UPR activ -2, Mdm2 MdmX PPI -6, Exocytosis inh -5, UPR XBP1 act 2 and ABHD5 PLIN5 PPI 3.
For CCOC(=O)c1ccccc1NC(=O)COC(=O)c1ccc(OCC(=O)N2CCOCC2)c(OCC)c1 the results were Exocytosis inh 2 and ABHD5 PLIN5 PPI -3.
Screening Cc1ccc(Nc2c(N)c(=O)oc3ccccc23)cc1 returned CHOP UPR activ -1, Mdm2 MdmX PPI 58*, Exocytosis inh -1, UPR XBP1 act 0, ABHD5 PLIN5 PPI -9 and Mdm2 MdmX conf 37.
For COC(=O)c1ccccc1NC(=O)CSc1nc(-c2ccco2)cc(C(F)(F)F)n1 the results were CHOP UPR activ 0, Mdm2 MdmX PPI 67*, Exocytosis inh 10, UPR XBP1 act 11, ABHD5 PLIN5 PPI -3, Mdm2 MdmX conf 62* and Full FLuc ctr 74*.
`CSc1nnc(SCC(=O)Nc2ccc3[nH]c(=O)[nH]c3c2)s1` gave CHOP UPR activ -2, Mdm2 MdmX PPI 4, Exocytosis inh -1, UPR XBP1 act 0 and ABHD5 PLIN5 PPI 1.
`COc1cc(OC)c2c(-c3cccc(-c4ccc(O)cc4)c3)cc(=O)oc2c1` gave CHOP UPR activ 2, Mdm2 MdmX PPI 73*, Exocytosis inh 2, UPR XBP1 act 19, ABHD5 PLIN5 PPI 9, Mdm2 MdmX conf 56* and Full FLuc ctr 43*.
c1ccc(Sc2ccccn2)cc1 was read as CHOP UPR activ 1, Mdm2 MdmX PPI 37, Exocytosis inh 4, UPR XBP1 act -2 and ABHD5 PLIN5 PPI 0.
N#Cc1nc(-c2ccc(F)cc2)oc1NCc1ccco1 was read as CHOP UPR activ 2, Mdm2 MdmX PPI 17, Exocytosis inh -7, UPR XBP1 act 2 and ABHD5 PLIN5 PPI 10.
Cc1ccc(SCC(=O)NCCC2=CCCCC2)cc1 was read as CHOP UPR activ 1, Mdm2 MdmX PPI -12, Exocytosis inh 1, UPR XBP1 act 2 and ABHD5 PLIN5 PPI -2.
Screening O=C(CSCc1ccccc1)Nc1cccc(C(=O)Nc2ccccc2C(=O)O)c1 returned CHOP UPR activ 0, Mdm2 MdmX PPI -22, Exocytosis inh 4, UPR XBP1 act -4 and ABHD5 PLIN5 PPI -11.
Screening COc1ccc(-c2cncnc2-c2ccc(OC)cc2O)cc1 returned CHOP UPR activ -2, Mdm2 MdmX PPI 62*, Exocytosis inh 6, UPR XBP1 act -3, ABHD5 PLIN5 PPI -1, Mdm2 MdmX conf 62* and Full FLuc ctr 27.
`O=c1[nH]cnc2c1sc1nc(C(F)F)cc(-c3ccccc3)c12` gave CHOP UPR activ 2, Mdm2 MdmX PPI 53*, Exocytosis inh 5, UPR XBP1 act 16, ABHD5 PLIN5 PPI -2 and Mdm2 MdmX conf 8.
For CC(C)(C)n1nnnc1C(c1cccnc1)N1CCN(c2cccc(C(F)(F)F)c2)CC1 (stereo not given) the results were CHOP UPR activ -2, Mdm2 MdmX PPI 28, Exocytosis inh -2, UPR XBP1 act 6 and ABHD5 PLIN5 PPI 3.
Screening COc1cccc(-c2cc(C(=O)Nc3cc(C)nn3-c3ccccc3)no2)c1 returned CHOP UPR activ -1, Mdm2 MdmX PPI 65*, Exocytosis inh -1, UPR XBP1 act 3, ABHD5 PLIN5 PPI -3 and Mdm2 MdmX conf 32.
`COc1cc(-c2nnc(NC(=O)CCS(=O)(=O)c3ccccc3)o2)cc(OC)c1OC` gave CHOP UPR activ -1, Mdm2 MdmX PPI 79*, Exocytosis inh -2, UPR XBP1 act -2, ABHD5 PLIN5 PPI 9, Mdm2 MdmX conf 65* and Full FLuc ctr 63*.
For Cc1cc(C)cc(NC(=O)C(=O)NCCCN2CCCC2=O)c1 the results were CHOP UPR activ 6, Mdm2 MdmX PPI -20, Exocytosis inh -4, UPR XBP1 act 3 and ABHD5 PLIN5 PPI -5.
For O=C(CCCC(=O)c1ccccc1)NCc1ccccc1 the results were CHOP UPR activ -1, Mdm2 MdmX PPI 25, Exocytosis inh 11, UPR XBP1 act -3 and ABHD5 PLIN5 PPI -2.
`C[C@H](CO)N1C[C@H](C)[C@H](CN(C)Cc2ccccc2)Oc2ccc(NC(=O)Nc3ccc(F)cc3)cc2C1=O` gave CHOP UPR activ 0, Mdm2 MdmX PPI 65*, Exocytosis inh 0, UPR XBP1 act -1, ABHD5 PLIN5 PPI 11 and Mdm2 MdmX conf 27.
CCOc1ccc(OCc2cccc(C(=O)N3CCCC3)c2)cc1 was read as CHOP UPR activ -4, Mdm2 MdmX PPI 11, Exocytosis inh -3, UPR XBP1 act -5 and ABHD5 PLIN5 PPI -9.
COc1ccc(/C=N/Nc2ncnc3c2[nH]c2ccc(C)cc23)c(OC)c1OC was read as CHOP UPR activ 6, Mdm2 MdmX PPI 77*, Exocytosis inh 2, UPR XBP1 act 6, ABHD5 PLIN5 PPI 3, Mdm2 MdmX conf 53* and Full FLuc ctr 10.
For Cc1cccc(NC(=O)c2ccc(S(=O)(=O)N(C)C)cc2)n1 the results were CHOP UPR activ 4, Mdm2 MdmX PPI -22, Exocytosis inh 3, UPR XBP1 act 1 and ABHD5 PLIN5 PPI 1.
`CCCCc1ccc(NC(=O)C(=O)NCCN2CCN(Cc3ccc([N+](=O)[O-])cc3)CC2)cc1` gave CHOP UPR activ 4, Mdm2 MdmX PPI 67*, Exocytosis inh 0, UPR XBP1 act 6, ABHD5 PLIN5 PPI -4 and Mdm2 MdmX conf 36.
